From ChEMBL document CHEMBL5724801, “EUbOPEN Chemogenomics Library - Multiplex” (2024)
“And” between values parts separate entries of the source, which are not always exact repeats. Identical values can stand only once. Non-standard residues stand in square brackets, D forms with d. Residues, ends and D or L forms follow the SMILES beside them.

Tested on: HEK-293T
Experiment: Multiplex assay against HEK293T
Type: toxicity, cell-based
Settings: human
Summary of the method: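 Values for tubulin, mitochondrial-mass and membrane-permeability phenotypes are per cents of cells with healthy nuclei. These cells were identified by CellPathfinder machine-learning gating of live cells that had been stained at seeding with Hoechst33342, BioTracker Green Microtubule Cytoskeleton Dye, MitoTracker Red and Annexin V Alexa Fluor 680 and imaged on a CQ1 microscope at 37°C and 5% CO2 after compound addition. The gating first set Hoechst high-intensity objects apart from normal cells, then split normal cells into healthy, pyknosed or fragmented nuclei, and pyknosed cells into mitotic or apoptotic.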

[1] = 12 h, 1 µM, compound concentration 1 uM
[2] = 12 h, 10 µM, compound concentration 10 uM
[3] = 24 h, 1 µM, compound concentration 1 uM
[4] = 24 h, 10 µM, compound concentration 10 uM
[5] = 48 h, 1 µM, compound concentration 1 uM
[6] = 48 h, 10 µM, compound concentration 10 uM

Question: What does the source list for O=C(Nc1cc(C(F)(F)F)cc(C(F)(F)F)c1)c1cc(Cl)ccc1O [IMD-0354]?
Answer: Population Apoptotic (%) [1]: 4.35% and 3.39%; Population Fragmented Nuclei (%) [1]: 2.35% and 2.03%; Population Healthy Nuclei (%) [1]: 43.53% and 18.24%; Population Hoechst High Intensity Objects (%) [1]: 0.58% and 0%; Population Membrane Permeable-Phenotype (%) [1]: 0.68% and 0%; Population Mitotic Cells (%) [1]: 95.65% and 96.61%; Population Normal (%) [1]: 99.42% and 100%; Population Pyknosed Nuclei (%) [1]: 54.12% and 79.73%; Total Cell Count [1]: 342 and 148; Population Apoptotic (%) [2]: 8.89% and 5.65%; Population Fragmented Nuclei (%) [2]: 4.05% and 10.2%; Population Healthy Nuclei (%) [2]: 14.86% and 5.44%; Population Hoechst High Intensity Objects (%) [2]: 1.33% and 0%; Population Membrane Permeable-Phenotype (%) [2]: 0% and 12.5%; Population Mitotic Cells (%) [2]: 91.11% and 94.35%; Population Normal (%) [2]: 98.67% and 100%; Population Pyknosed Nuclei (%) [2]: 81.08% and 84.35%; Population Tubulin-Different-Phenotype (%) [2]: 0%; Total Cell Count [2]: 225 and 147; Population Apoptotic (%) [3]: 6.35% and 10.83%; Population Fragmented Nuclei (%) [3]: 1.67% and 0%; Population Healthy Nuclei (%) [3]: 68.26% and 25.47%; Population Hoechst High Intensity Objects (%) [3]: 0.48% and 0%; Population Membrane Permeable-Phenotype (%) [3]: 2.8% and 4.88%; Population Mitochondria Different-Phenotype (%) [3]: 4.9% and 4.88%; Population Mitotic Cells (%) [3]: 93.65% and 89.17%; Population Normal (%) [3]: 99.52% and 100%; Population Pyknosed Nuclei (%) [3]: 30.07% and 74.53%; Population Tubulin-Different-Phenotype (%) [3]: 6.99% and 2.44%; Total Cell Count [3]: 421 and 161; Population Apoptotic (%) [4]: 5.52% and 6.29%; Population Fragmented Nuclei (%) [4]: 3.57% and 12.35%; Population Hoechst High Intensity Objects (%) [4]: 0.88% and 0%; Population Membrane Permeable-Phenotype (%) [4]: 5.71% and 0%; Population Mitochondria Different-Phenotype (%) [4]: 5.71% and 0%; Population Mitotic Cells (%) [4]: 94.48% and 93.71%; Population Normal (%) [4]: 99.12% and 100%; Population Pyknosed Nuclei (%) [4]: 80.8% and 84.12%; Population Tubulin-Different-Phenotype (%) [4]: 5.71% and 16.67%; Total Cell Count [4]: 226 and 170; Population Apoptotic (%) [5]: 6.21% and 4.35%; Population Fragmented Nuclei (%) [5]: 1.53% and 0.99%; Population Healthy Nuclei (%) [5]: 78.27% and 53.69%; Population Hoechst High Intensity Objects (%) [5]: 0%; Population Membrane Permeable-Phenotype (%) [5]: 16.37% and 6.42%; Population Mitochondria Different-Phenotype (%) [5]: 2.49% and 3.67%; Population Mitotic Cells (%) [5]: 93.79% and 95.65%; Population Normal (%) [5]: 100%; Population Pyknosed Nuclei (%) [5]: 20.19% and 45.32%; Population Apoptotic (%) [6]: 5.97% and 5.04%; Population Fragmented Nuclei (%) [6]: 3.97% and 7.69%; Population Healthy Nuclei (%) [6]: 16.27% and 10.06%; Population Hoechst High Intensity Objects (%) [6]: 0.79% and 0%; Population Membrane Permeable-Phenotype (%) [6]: 12.2% and 5.88%; Population Mitochondria Different-Phenotype (%) [6]: 21.95% and 11.76%; Population Mitotic Cells (%) [6]: 94.03% and 94.96%; Population Normal (%) [6]: 99.21% and 100%; Population Pyknosed Nuclei (%) [6]: 79.76% and 82.25%; Total Cell Count [6]: 254 and 169

Question: CC(C)C[C@@H]1NC(=O)[C@@H](C(C)C)NC(=O)[C@@H]2CCCN2C(=O)[C@@H](CC(=O)O)NC(=O)[C@@H](Cc2c[nH]c3ccccc23)NC1=O [BQ-123] (cyclo(L[dW][dD]P[dV])) was tested. Which “Population Apoptotic (%)” value [1] did it give?
Answer: 46%

Question: And the “Population Fragmented Nuclei (%)” value [1]?
Answer: 7% and 5%

Question: What about the “Population Healthy Nuclei (%)” value [1] of the same compound?
Answer: 80% and 82%

Question: What about the “Population Hoechst High Intensity Objects (%)” value [1] of the same compound?
Answer: 4% and 7%

Question: What about the “Population Membrane Permeable-Phenotype (%)” value [1] of the same compound?
Answer: 0%

Question: What about the “Population Mitochondria Different-Phenotype (%)” value [1] of the same compound?
Answer: 39% and 59%

Question: What about the “Population Mitotic Cells (%)” value [1] of the same compound?
Answer: 53%

Question: What about the “Population Normal (%)” value [1] of the same compound?
Answer: 95% and 92%

Question: What about the “Population Pyknosed Nuclei (%)” value [1] of the same compound?
Answer: 11%

Question: What about the “Population Tubulin-Different-Phenotype (%)” value [1] of the same compound?
Answer: 32% and 19%

Question: And the “Total Cell Count” value [1]?
Answer: 376 and 392

Question: And the “Population Apoptotic (%)” value [2]?
Answer: 30% and 71%

Question: And the “Population Fragmented Nuclei (%)” value [2]?
Answer: 7% and 5%

Question: And the “Population Healthy Nuclei (%)” value [2]?
Answer: 78%

Question: And the “Population Hoechst High Intensity Objects (%)” value [2]?
Answer: 7% and 11%

Question: What about the “Population Membrane Permeable-Phenotype (%)” value [2] of the same compound?
Answer: 0%

Question: What about the “Population Mitochondria Different-Phenotype (%)” value [2] of the same compound?
Answer: 48% and 65%

Question: What about the “Population Mitotic Cells (%)” value [2] of the same compound?
Answer: 69% and 28%

Question: And the “Population Normal (%)” value [2]?
Answer: 92% and 88%

Question: And the “Population Pyknosed Nuclei (%)” value [2]?
Answer: 14% and 16%

Question: And the “Population Tubulin-Different-Phenotype (%)” value [2]?
Answer: 31% and 22%

Question: And the “Total Cell Count” value [2]?
Answer: 387 and 265

Question: And the “Population Apoptotic (%)” value [3]?
Answer: 26% and 40%

Question: What about the “Population Fragmented Nuclei (%)” value [3] of the same compound?
Answer: 10% and 7%

Question: What about the “Population Healthy Nuclei (%)” value [3] of the same compound?
Answer: 79% and 82%

Question: And the “Population Hoechst High Intensity Objects (%)” value [3]?
Answer: 3% and 5%

Question: What about the “Population Membrane Permeable-Phenotype (%)” value [3] of the same compound?
Answer: 0%

Question: What about the “Population Mitochondria Different-Phenotype (%)” value [3] of the same compound?
Answer: 27% and 35%

Question: And the “Population Mitotic Cells (%)” value [3]?
Answer: 73% and 59%

Question: What about the “Population Normal (%)” value [3] of the same compound?
Answer: 96% and 94%

Question: And the “Population Pyknosed Nuclei (%)” value [3]?
Answer: 9%

Question: What about the “Population Tubulin-Different-Phenotype (%)” value [3] of the same compound?
Answer: 21% and 14%

Question: And the “Total Cell Count” value [3]?
Answer: 497 and 538

Question: And the “Population Apoptotic (%)” value [4]?
Answer: 25% and 57%

Question: What about the “Population Fragmented Nuclei (%)” value [4] of the same compound?
Answer: 11% and 8%

Question: And the “Population Healthy Nuclei (%)” value [4]?
Answer: 77% and 78%

Question: What about the “Population Hoechst High Intensity Objects (%)” value [4] of the same compound?
Answer: 6% and 7%

Question: And the “Population Membrane Permeable-Phenotype (%)” value [4]?
Answer: 0%

Question: What about the “Population Mitochondria Different-Phenotype (%)” value [4] of the same compound?
Answer: 31% and 50%

Question: What about the “Population Mitotic Cells (%)” value [4] of the same compound?
Answer: 75% and 42%

Question: What about the “Population Normal (%)” value [4] of the same compound?
Answer: 93% and 92%

Question: And the “Population Pyknosed Nuclei (%)” value [4]?
Answer: 11% and 12%

Question: And the “Population Tubulin-Different-Phenotype (%)” value [4]?
Answer: 24% and 18%

Question: And the “Total Cell Count” value [4]?
Answer: 511 and 302

Question: What about the “Population Apoptotic (%)” value [5] of the same compound?
Answer: 21% and 24%

Question: And the “Population Fragmented Nuclei (%)” value [5]?
Answer: 11%

Question: And the “Population Healthy Nuclei (%)” value [5]?
Answer: 79% and 81%

Question: What about the “Population Hoechst High Intensity Objects (%)” value [5] of the same compound?
Answer: 3% and 5%

Question: And the “Population Membrane Permeable-Phenotype (%)” value [5]?
Answer: 0% and 1%

Question: And the “Population Mitochondria Different-Phenotype (%)” value [5]?
Answer: 22% and 18%

Question: What about the “Population Mitotic Cells (%)” value [5] of the same compound?
Answer: 78% and 75%

Question: And the “Population Normal (%)” value [5]?
Answer: 96% and 94%

Question: And the “Population Pyknosed Nuclei (%)” value [5]?
Answer: 9% and 7%

Question: What about the “Population Tubulin-Different-Phenotype (%)” value [5] of the same compound?
Answer: 15% and 10%

Question: And the “Total Cell Count” value [5]?
Answer: 719 and 777

Question: And the “Population Apoptotic (%)” value [6]?
Answer: 25% and 40%

Question: And the “Population Fragmented Nuclei (%)” value [6]?
Answer: 16% and 11%

Question: And the “Population Healthy Nuclei (%)” value [6]?
Answer: 77% and 80%

Question: What about the “Population Hoechst High Intensity Objects (%)” value [6] of the same compound?
Answer: 3%

Question: What about the “Population Membrane Permeable-Phenotype (%)” value [6] of the same compound?
Answer: 1% and 0%

Question: And the “Population Mitochondria Different-Phenotype (%)” value [6]?
Answer: 21% and 29%

Question: What about the “Population Mitotic Cells (%)” value [6] of the same compound?
Answer: 75% and 59%

Question: And the “Population Normal (%)” value [6]?
Answer: 96%

Question: What about the “Population Pyknosed Nuclei (%)” value [6] of the same compound?
Answer: 6% and 8%

Question: And the “Population Tubulin-Different-Phenotype (%)” value [6]?
Answer: 15% and 16%

Question: What about the “Total Cell Count” value [6] of the same compound?
Answer: 756 and 477
